Measured values gathered from unrelated publications.
Lines come from different studies, so protocols differ.
Target: Cyclin-G-associated kinase (GAK, Homo sapiens, UniProt O14976)
Sequence (O14976 1-1311, as in one of the studies): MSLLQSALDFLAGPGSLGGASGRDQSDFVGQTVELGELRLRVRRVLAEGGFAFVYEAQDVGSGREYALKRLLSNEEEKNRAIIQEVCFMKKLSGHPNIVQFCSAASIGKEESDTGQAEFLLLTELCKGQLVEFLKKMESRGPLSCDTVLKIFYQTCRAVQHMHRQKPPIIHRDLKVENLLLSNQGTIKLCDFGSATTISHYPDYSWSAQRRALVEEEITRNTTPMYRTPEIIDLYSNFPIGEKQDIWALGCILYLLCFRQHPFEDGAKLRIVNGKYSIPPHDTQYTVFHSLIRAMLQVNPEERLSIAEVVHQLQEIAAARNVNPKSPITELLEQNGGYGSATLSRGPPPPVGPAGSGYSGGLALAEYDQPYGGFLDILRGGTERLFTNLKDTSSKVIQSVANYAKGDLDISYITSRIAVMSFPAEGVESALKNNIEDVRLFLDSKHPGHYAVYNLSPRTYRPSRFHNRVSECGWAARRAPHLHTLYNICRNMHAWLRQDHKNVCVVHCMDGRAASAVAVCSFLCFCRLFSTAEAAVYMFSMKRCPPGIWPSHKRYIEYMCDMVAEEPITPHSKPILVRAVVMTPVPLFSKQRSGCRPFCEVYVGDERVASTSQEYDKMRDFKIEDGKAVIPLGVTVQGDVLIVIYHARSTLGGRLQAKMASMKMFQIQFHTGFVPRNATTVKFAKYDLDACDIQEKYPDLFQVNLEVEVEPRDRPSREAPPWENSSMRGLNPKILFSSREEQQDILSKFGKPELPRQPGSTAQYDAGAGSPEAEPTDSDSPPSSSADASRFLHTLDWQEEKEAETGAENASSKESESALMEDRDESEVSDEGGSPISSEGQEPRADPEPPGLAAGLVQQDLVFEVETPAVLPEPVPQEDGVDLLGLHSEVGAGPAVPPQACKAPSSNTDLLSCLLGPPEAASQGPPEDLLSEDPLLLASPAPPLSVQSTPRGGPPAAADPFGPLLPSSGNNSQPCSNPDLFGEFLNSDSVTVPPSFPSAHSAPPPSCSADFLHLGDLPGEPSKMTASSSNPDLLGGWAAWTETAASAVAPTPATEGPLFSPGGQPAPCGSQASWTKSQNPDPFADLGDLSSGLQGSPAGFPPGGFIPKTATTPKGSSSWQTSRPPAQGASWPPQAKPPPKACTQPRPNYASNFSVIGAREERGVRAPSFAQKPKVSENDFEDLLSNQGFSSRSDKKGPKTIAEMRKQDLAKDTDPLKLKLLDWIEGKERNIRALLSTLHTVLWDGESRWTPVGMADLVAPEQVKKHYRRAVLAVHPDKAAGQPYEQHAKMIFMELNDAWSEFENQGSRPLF

| effect on | method | tested at | remaining binding | SMILES |
| --- | --- | --- | --- | --- |
| cell-free assay | competition with immobilised ligand | 5 µM | 87% | COc1ncc2cc3ccccc3nc2c1C#N |
| binding | competition with immobilised ligand | 1 µM | 90% | O=C(Nc1c[nH]nc1C(=O)NC1CCNCC1)c1cc(F)cc(F)c1 |
| binding | competition with immobilised ligand | 1 µM | 100% | CNC(=O)[C@@H]1CC[C@@H](n2c(-c3ccc4cnccc4c3)nc3ccc(C(=O)NCc4cccc(C(N)=O)c4)cc32)C1 |
| binding |  | 1 µM | 56% | c1cnn2ncc(-c3ccnc(N4CCC45COC5)n3)c2c1 |
| binding | competition with immobilised ligand | 1 µM | 23% | O=C(c1ccc(Nc2ncc(Cl)c(-c3ccc(Cl)s3)n2)cc1)N1CCC(N2CCCC2)CC1 |
| binding | competition with immobilised ligand | 1 µM | 88% | Nc1ncc2c(n1)-c1c([nH]c3ccc(C#CC4CC4)cc13)CCCC2 |
| cell-free assay | competition with immobilised ligand | 1 µM | 91% | O=C(NC[C@@H]1[C@H]2CN(C(=O)OCc3cc(C(F)(F)F)cc(C(F)(F)F)c3)C[C@@H]12)c1ccc2[nH]nnc2c1 |
| binding |  | 1 µM | 85% | F[C@@H]1CCN(c2nccc(-c3cnn4ncccc34)n2)C1 |
| binding | competition with immobilised ligand | 0.1 µM | 99% | C[C@@H](c1ccc(-n2cnc3c(N)ncnc32)cc1)N1CCc2nn(C)c(Cc3ccccc3)c2C1=O |
| binding | competition with immobilised ligand | 1 µM | 100% | CCN1CCN(Cc2ccc(C(=O)Nc3ccc(C)c(Oc4ccc5c(c4)CC(=O)N5)c3)cc2C(F)(F)F)CC1 |
| binding |  | 1 µM | 100% | CN(c1nccc(-c2cnn3ncccc23)n1)C1CC1 |
| binding | competition with immobilised ligand | 1 µM | 34% | O=C(c1ccc(Nc2nccc(-c3cc4ccccc4s3)n2)cc1)N1CCC(N2CCCC2)CC1 |
| cell-free assay | competition with immobilised ligand | 1 µM | 94% | Cn1nc(C(F)(F)F)cc1-c1cnc(N2CCc3cc(S(=O)(=O)Nc4c(F)cc(Cl)cc4F)cc(N4CCCC4=O)c32)nc1 |
| binding | competition with immobilised ligand | 1 µM | 48% | O=C(c1ccc(Nc2ncc(Cl)c(-c3cc4ccccc4s3)n2)cc1)N1CCC(N2CCCC2)CC1 |
| binding |  | 1 µM | 94% | CC1CCCN1c1nccc(-c2cnn3ncccc23)n1 (stereo not shown) |
| cell-free assay | competition with immobilised ligand | 0.1 µM | 90% | Cn1nc(C(=O)NCc2ccc(C(=O)O)cc2)cc1-c1ccc2[nH]ccc2c1 |
| binding |  | 1 µM | 82% | CN(C)c1nccc(-c2cnn3ncccc23)n1 |
| cell-free assay | competition with immobilised ligand | 1 µM | 100% | CCS(=O)(=O)c1cc2cc(C[C@](O)(CC(C)(C)c3ccc(F)cc3C(N)=O)C(F)(F)F)[nH]c2cn1 |
| binding |  | 1 µM | 40% | C[C@@H]1CCN(c2nccc(-c3cnn4ncccc34)n2)C1 |
| cell-free assay | competition with immobilised ligand | 1 µM | 97% | CC(=O)N1CCC(c2ccc(C(=O)NC3=NCCN3)cc2C(F)(F)F)CC1 |
| binding |  | 1 µM | 80% | N[C@H]1CCN(c2nccc(-c3cnn4ncccc34)n2)C1 |
| cell-free assay | competition with immobilised ligand | 1 µM | 100% | CC(C)(O)c1cncc(-c2nc3ccc(F)cc3n2C2CC2)c1 |
